Assay results reported in ChEMBL document CHEMBL1121388, “Analgesic narcotic antagonists. 2. 8-Alkymorphinan-6-ones” (J Med Chem, 1980).
Activity calls are given as the source filed them. The rule behind the calls is not given here.

How the values were obtained:
Mus musculus [1] = test: The effective dose was measured by using mouse writhing assay after the compound administered subcutaneously.; assay type: functional; settings: sc
How it was run: (§1)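 Analgesia in the mouse writhing test induced by acetic acid, with compound given subcutaneously. Salts were dissolved in distilled H₂O; free bases were dissolved by dropwise 1 N HCl and then diluted.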

Rattus norvegicus [2] = test: The effective dose was measured by using rat tail flick assay after the compound administered intraperitoneally.; assay type: functional; settings: ip
Rattus norvegicus [3] = test: The Effective dose was measured by using rat tail flick assay after the compound administered intraperitoneally at a dose of 50 umol/kg; IA means inactive at the given dose; assay type: functional, organism-based
Rattus norvegicus [4] = organism: Rattus norvegicus; test: Ratio of agonist to that of antagonist activity; assay type: functional
Rattus norvegicus [5] = test: The Effective dose was measured by using rat tail flick assay after the compound administered intraperitoneally at a dose of 25 umol/kg; IA means inactive at the given dose; assay type: functional, organism-based
Rattus norvegicus [6] = test: Effective dose was measured by using rat tail flick assay after subcutaneous administration; assay type: functional; settings: sc
How it was run: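 Agonist activity in the rat heat-stimulus tail-flick test. Drug was given subcutaneously and rats were tested 20 min after dosing. Salts were dissolved in distilled H₂O; free bases were dissolved with dropwise 1 N HCl and then diluted. ED₅₀ or inactivity/lethality recorded at the dose indicated.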

Mus musculus [7] = test: The Effective dose was measured by using mouse writhing assay 5 min after the compound administered subcutaneously; assay type: functional; settings: sc
Mus musculus [8] = test: The Effective dose was measured by using mouse writhing assay after the compound administered subcutaneously at a dose of 25 umol/kg; IA means inactive at the given dose; assay type: functional, organism-based; how it was run: as §1

Compound: CCC[C@@H]1CC(=O)CC23CCN(CC4CCC4)C(Cc4ccc(O)cc42)[C@@H]13 (stereo partly drawn)
- ED50 (Mus musculus [1]): > 24 µmol/kg
- ED50 (Rattus norvegicus [2]): 4.5 µmol/kg

Compound: CC[C@H]1CC(=O)CC23CCN(CC4CCC4)C(Cc4ccc(OC)cc42)[C@H]13 (stereo partly drawn)
- ED50 (Mus musculus [1]): 14.2 µmol/kg
- ED50 (Rattus norvegicus [3]): inactive

Compound: COc1ccc2c(c1)C13CCN(CC4CCC4)C(C2)[C@@H]1[C@@H](C)CC(=O)C3.Cl (stereo partly drawn)
- ED50 (Mus musculus [1]): 1.38 µmol/kg
- ED50 (Rattus norvegicus [2]): 16.4 µmol/kg
- Ratio (Rattus norvegicus [4]): 0.08

Compound: C=CCN1CC[C@]23c4c5ccc(O)c4O[C@H]2[C@@H](O)C=C[C@H]3[C@H]1C5 [NALORPHINE]
- Ratio (Rattus norvegicus [4]): 1.42

Compound: COc1ccc2c(c1)C13CCN(CC4CCC4)C(C2)[C@H]1[C@H](C)CC(=O)C3 (stereo partly drawn)
- ED50 (Mus musculus [1]): 47 µmol/kg
- ED50 (Rattus norvegicus [5]): inactive

Compound: CC(C)=CCN1CC[C@]2(C)c3cc(O)ccc3C[C@H]1[C@H]2C [(+)-PENTAZOCINE]
- Ratio (Rattus norvegicus [4]): 0.36

Compound: C=CCN1CCC23CC(=O)CC(C)[C@H]2C1Cc1ccc(OC)cc13 (stereo partly drawn)
- ED50 (Mus musculus [1]): 3.47 µmol/kg
- ED50 (Rattus norvegicus [2]): > 24 µmol/kg

Compound: Oc1ccc2c(c1)[C@@]13CCCC[C@@]1(O)[C@@H](C2)N(CC1CCC1)CC3 [BUTORPHANOL]
- ED50 (Mus musculus [1]): 0.34 µmol/kg
- ED50 (Rattus norvegicus [2]): 2 µmol/kg
- Ratio (Rattus norvegicus [4]): 0.17

Compound: CC[C@H]1CC(=O)CC23CCN(CC4CC4)C(Cc4ccc(OC)cc42)[C@H]13 (stereo partly drawn)
- ED50 (Mus musculus [1]): 4.4 µmol/kg
- ED50 (Rattus norvegicus [2]): > 50 µmol/kg

Compound: C[C@H]1CC(=O)CC23CCN(CC4CCC4)C(Cc4ccc(O)cc42)[C@H]13.Cl (stereo partly drawn)
- ED50 (Mus musculus [1]): 0.29 µmol/kg
- ED50 (Rattus norvegicus [2]): 2.79 µmol/kg
- Ratio (Rattus norvegicus [4]): 0.1

Compound: COc1ccc2c(c1)C13CCN(CC4CC4)C(C2)[C@H]1[C@H](C)CC(=O)C3 (stereo partly drawn)
- ED50 (Mus musculus [1]): > 80 µmol/kg
- ED50 (Rattus norvegicus [2]): 9 µmol/kg

Compound: O=C1CC[C@H]2C3Cc4ccc(O)cc4C2(CCN3CC2CCC2)C1 (stereo partly drawn)
- ED50 (Mus musculus [1]): 0.047 µmol/kg
- ED50 (Rattus norvegicus [5]): inactive

Compound: COc1ccc2c(c1)C13CCN(C)C(C2)[C@@H]1[C@@H](C)CC(=O)C3 (stereo partly drawn)
- ED50 (Mus musculus [1]): 1.34 µmol/kg
- ED50 (Rattus norvegicus [6]): 3.57 µmol/kg

Compound: C[C@H]1CC(=O)CC23CCN(C)C(Cc4ccc(O)cc42)[C@H]13 (stereo partly drawn)
- ED50 (Mus musculus [1]): 2.55 µmol/kg
- ED50 (Rattus norvegicus [6]): > 30 µmol/kg

Compound: CCC[C@H]1CC(=O)CC23CCN(CC4CC4)C(Cc4ccc(OC)cc42)[C@H]13 (stereo partly drawn)
- ED50 (Mus musculus [1]): 12.4 µmol/kg
- ED50 (Rattus norvegicus [5]): inactive

Compound: C=CCN1CCC23CC(=O)CC(C)[C@H]2C1Cc1ccc(O)cc13 (stereo partly drawn)
- ED50 (Mus musculus [1]): > 25 µmol/kg
- ED50 (Rattus norvegicus [2]): 0.65 µmol/kg

Compound: CCC[C@H]1CC(=O)CC23CCN(CC4CCC4)C(Cc4ccc(O)cc42)[C@H]13 (stereo partly drawn)
- ED50 (Mus musculus [1]): 1.06 µmol/kg
- ED50 (Rattus norvegicus [2]): 7.67 µmol/kg

Compound: O=C1CC[C@@H]2C3Cc4ccc(O)cc4C2(CCN3CC2CCC2)C1 (stereo partly drawn)
- ED50 (Mus musculus [1]): 2.6 µmol/kg
- ED50 (Rattus norvegicus [2]): 13.8 µmol/kg

Compound: CC[C@@H]1CC(=O)CC23CCN(C)C(Cc4ccc(O)cc42)[C@@H]13 (stereo partly drawn)
- ED50 (Mus musculus [1]): 2.11 µmol/kg
- ED50 (Rattus norvegicus [6]): 2.31 µmol/kg

Compound: COc1ccc2c(c1)[C@]13CCN(CC4CC4)[C@H](C2)[C@@H]1[C@@H](C)CC(=O)C3
- ED50 (Mus musculus [1]): 0.71 µmol/kg
- ED50 (Rattus norvegicus [2]): 4.27 µmol/kg
- Ratio (Rattus norvegicus [4]): 0.17

Compound: O=C1CC[C@H]2C3Cc4ccc(O)cc4C2(CCN3CC2CC2)C1 (stereo partly drawn)
- ED50 (Mus musculus [1]): 3.28 µmol/kg
- ED50 (Rattus norvegicus [2]): 7.4 µmol/kg
- Ratio (Rattus norvegicus [4]): 0.44

Compound: CN1CCC23CC(=O)CC[C@@H]2C1Cc1ccc(O)cc13 (stereo partly drawn)
- ED50 (Mus musculus [1]): 0.75 µmol/kg
- ED50 (Rattus norvegicus [6]): 1.33 µmol/kg

Compound: CC[C@H]1CC(=O)CC23CCN(C)C(Cc4ccc(O)cc42)[C@H]13 (stereo partly drawn)
- ED50 (Mus musculus [1]): 2.29 µmol/kg
- ED50 (Rattus norvegicus [6]): 33 µmol/kg

Compound: Cl.O=C1CC[C@@H]2C3Cc4ccc(O)cc4C2(CCN3CC2CC2)C1 (stereo partly drawn)
- ED50 (Mus musculus [7]): 8.9 µmol/kg
- ED50 (Rattus norvegicus [2]): 2.24 µmol/kg
- Ratio (Rattus norvegicus [4]): 4

Compound: COc1ccc2c(c1)C13CCN(C)C(C2)[C@H]1CCC(=O)C3 (stereo partly drawn)
- ED50 (Mus musculus [1]): 5.54 µmol/kg
- ED50 (Rattus norvegicus [6]): > 70 µmol/kg

Compound: CCC[C@H]1CC(=O)CC23CCN(C)C(Cc4ccc(OC)cc42)[C@H]13 (stereo partly drawn)
- ED50 (Mus musculus [1]): 15.4 µmol/kg
- ED50 (Rattus norvegicus [6]): > 28 µmol/kg

Compound: C[C@H]1CC(=O)C[C@]23CCN(CC4CC4)[C@H](Cc4ccc(O)cc42)[C@H]13
- ED50 (Mus musculus [1]): 10.2 µmol/kg
- ED50 (Rattus norvegicus [2]): 1.8 µmol/kg
- Ratio (Rattus norvegicus [4]): 5.7

Compound: CC[C@@H]1CC(=O)CC23CCN(CC4CCC4)C(Cc4ccc(O)cc42)[C@@H]13 (stereo partly drawn)
- ED50 (Mus musculus [1]): > 24 µmol/kg
- ED50 (Rattus norvegicus [2]): 11.6 µmol/kg

Compound: CCC[C@H]1CC(=O)CC23CCN(CC4CC4)C(Cc4ccc(O)cc42)[C@H]13 (stereo partly drawn)
- ED50 (Mus musculus [8]): inactive
- ED50 (Rattus norvegicus [2]): 24.3 µmol/kg
